Laboratory results published in publication PMC2850055 (Analytical chemistry, 2009).
Entries after “also recorded” stand apart in the source; their conditions may differ. Starred links: 1 amine or outer side, 2 acyl side, 3 side chain; linkers in the order of their positions; H or OH if unused. Non-standard residues stand in square brackets, D forms with d. Residues, ends and D or L forms follow the SMILES beside them. *: point of attachment. X2 = CCC(=O)CC1CC(C)CC(C(=O)[*:2])N1[*:1]; X1 = CCCCCCCCC(C)C(=O)*; Aib = CC(C)(N)C(=O)O; X3 = CC(CN(C)CCO)N*

Columns and labels:
[1] = system: AQP1-expressing fibroblasts (2497 cells); experiment: Calcein fluorescence quenching cell volume assay in 2497 fibroblasts; assay type: cell-based, mouse; conditions: 0.2 mM, 3 min preincubation, hyperosmotic challenge
Procedure, shortened: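 Mouse 2497 fibroblasts with endogenous AQP1 were grown in DMEM with 10% FBS at 37 °C. Cells were plated at 12 000 per well and assayed 24–48 h later at 80–85% confluence. They were loaded with 10 μM calcein-AM for 45 min at 37 °C and preincubated with the agent before the osmotic step. Fluorescence was read at ex 490/em 520 nm every 0.5 s: 15 s baseline, 35 s after hyperosmolar PBS (0.5 M NaCl), then 40 s after water. Shrinkage time constant came from an exponential fit.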

[2] = system: primary mouse astrocytes expressing endogenous AQP4; experiment: Calcein fluorescence quenching cell volume assay in primary mouse astrocytes; assay type: cell-based; conditions: for alteration of water flux kinetics / cell volume regulation (RVI, RVD, shrinkage): 20 μM, 15 min incubation, osmotic shock
[3] = molecular target: T1, AQP1 (native, erythrocytes) (Rattus norvegicus, UniProt P29975); experiment: Stopped-flow light scattering water transport in erythrocytes; assay type: cell-based
T1 sequence (P29975 1-269): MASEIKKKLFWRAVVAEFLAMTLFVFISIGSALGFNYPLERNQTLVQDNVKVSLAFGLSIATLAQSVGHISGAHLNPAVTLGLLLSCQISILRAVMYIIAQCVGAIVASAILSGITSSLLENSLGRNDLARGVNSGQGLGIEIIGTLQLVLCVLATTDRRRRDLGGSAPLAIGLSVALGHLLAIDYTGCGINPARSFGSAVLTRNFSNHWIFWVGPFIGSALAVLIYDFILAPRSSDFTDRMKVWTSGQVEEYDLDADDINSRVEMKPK
Procedure, shortened: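 Erythrocytes came from heparinised Wistar rat blood, were washed three times in PBS (800g, 4 °C, 10 min) and used within 24 h. At 1% haematocrit in PBS they were preincubated 15 min with test compound, then stopped-flow mixed with equal-volume hyperosmolar PBS to give a 250 mOsm inward gradient. Shrinkage was recorded by light scattering at 600 nm at 12 °C.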

[4] = system: vesicles from TNC1-untransfected cells; experiment: Stopped-flow light scattering in vesicles from untransfected TNC1 cells; assay type: biochemical, rat; conditions: 20 μM, data not shown
Procedure, shortened: (§1)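 Plasma membrane vesicles from rat TNC1 cells were made by homogenisation in sucrose/EDTA/protease-inhibitor buffer (pH 7.2), a 4000g 15 min spin, then pelleting of the supernatant at 17 000g for 45 min. Vesicles at 0.5 mg protein/mL in 50 mM sucrose, 10 mM Tris-HCl pH 7.4 were preincubated 15 min with test compound. Stopped-flow mixing imposed a 250 mOsm inward sucrose gradient. Volume decrease was followed by 90° scatter at 530 nm, and time constant was computed.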

AQP4 = AQP4 (Rattus norvegicus, UniProt P47863); assay type: biochemical
Procedure, shortened: as §1

[5] = molecular target: AQP4 (M23 isoform) in transfected TNC1 cells (Rattus norvegicus, UniProt P47863); experiment: Calcein fluorescence quenching cell volume assay in AQP4-transfected TNC1 cells; assay type: cell-based; conditions: 20 uM
Procedure, shortened: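 Rat TNC1 astrocytoma cells were stably co-transfected with rat AQP4 M23 (aa23–323) cDNA and a puromycin-resistance vector, then maintained in 2 μg/mL puromycin. Cells were plated at 12 000 per well and loaded with 10 μM calcein-AM for 45 min at 37 °C. Test compound was given for 15 min at 20 μM final. Calcein fluorescence (490/520 nm) was recorded every 0.5 s through a hyperosmolar NaCl challenge and isosmotic restoration. Shrinkage time constant came from an exponential fit.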

Sequence of AQP4 (P47863 23-323): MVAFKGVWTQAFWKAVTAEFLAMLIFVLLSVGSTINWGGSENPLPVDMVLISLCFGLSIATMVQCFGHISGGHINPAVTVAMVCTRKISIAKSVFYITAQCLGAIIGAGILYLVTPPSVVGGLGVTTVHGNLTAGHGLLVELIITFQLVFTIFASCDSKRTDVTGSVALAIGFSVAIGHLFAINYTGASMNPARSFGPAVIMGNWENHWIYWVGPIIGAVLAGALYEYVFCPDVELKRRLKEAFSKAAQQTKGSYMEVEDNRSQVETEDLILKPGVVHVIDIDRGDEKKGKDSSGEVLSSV
Sequence of AQP4 (M23 isoform) in transfected TNC1 cells (P47863 23-323): as above

Structure (SMILES): [Cl][Hg][Cl] [HgCl2, mercuric chloride]
- reduction of the cell shrinkage rate [1]: 52.7 ± 3%
- effect on time course/kinetics of cell shrinkage ([2]; astrocytes pretreated with 0.2 mM, 3 min): did not change significantly; also recorded: lack of effect

Structure (SMILES): CCC[CH2][Sn]([CH2]CCC)([CH2]CCC)[O]c1cc(Cl)c(Cl)cc1Cl [NSC164914, tributyl-(2,4,5-trichlorophenoxy)stannane]
- effect on AQP1 [3]: inhibitory effects
- inhibition of the shrinkage rate ([3]; 40 μM): ~ 64%
- reduction of shrinkage kinetics [4]: no significant reduction
- effect on AQP4 (AQP4): inhibitory effects
- alteration of water flux kinetics / cell volume regulation (RVI, RVD, shrinkage) [2]: affected shrinkage rate

Structure (SMILES): CCC[CH2][Pb]([Cl])([CH2]CCC)[CH2]CCC [NSC168597, tributyl-chloroplumbane]
- effect on AQP1 [3]: inhibitory effects
- effect on AQP4 (AQP4): inhibitory effects

Structure (SMILES): CCCCCCCCC(C)C(=O)N1CCCC1C(=O)N1C(CC(=O)CC)CC(C)CC1C(=O)NC(C)C(=O)NC(C)(C)C(=O)NC(C)(C)C(=O)NC(C(=O)NC(C)C(=O)NC(C)(C)C(=O)NC(C)(C)C(=O)NC(C)CN(C)CCO)C(C)CC (stereo not shown) [NSC301460, trichopolin] (X1-P[X2]A[Aib][Aib]IA[Aib][Aib]-X3; configuration not given here)
- alteration of water flux kinetics / cell volume regulation (RVI, RVD, shrinkage) [2]: affected shrinkage rate

Structure (SMILES): CCCCCn1cc2c3c(cccc31)C1C=C(C)CN(C)[C@@H]1C2.Cc1ccc(C(=O)OC(C(=O)O)C(OC(=O)c2ccc(C)cc2)C(=O)O)cc1 (stereo not shown) [NSC600681]
- AQP4-mediated cell shrinkage time constant [5]: significantly longer

Structure (SMILES): COc1ccc(CCN2CCC(Nc3nc4ccccc4n3Cc3ccc(F)cc3)CC2)cc1 [astemizole]
- alteration of water flux kinetics / cell volume regulation (RVI, RVD, shrinkage) [2]: Altered cell volume regulation

Structure (SMILES): OCCN1CCN(CCCN2c3ccccc3Sc3ccc(C(F)(F)F)cc32)CC1 [fluphenazine]
- alteration of water flux kinetics / cell volume regulation (RVI, RVD, shrinkage) [2]: Altered cell volume regulation
